Only a selection was taken, and hits are over-represented in it overall.
INS promoter act: TRM-6 insulin promoter activation; TRM-6 cells (human fetal islet line), insulin promoter eGFP reporter, imaging; plate-scaled: unstimulated 0, stimulated control 100; 130,000 tested, 0.81% active; activation, % at 2 µM; AID 1296;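 active means activation at 2 µM above a set limit, confirmed on inspection of the cell images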;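 further: share of cells whose green reporter signal exceeds an intensity cutoff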
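test system = TRM-6 insulin promoter–eGFP reporter cells | benchmarks = stimulated versus unstimulated wells as plate controls | read-out basis = percent cells above green-intensity threshold, converted to percent activation versus plate controls | detection = fixed-cell fluorescence microscopy, eGFP plus Hoechst | incubation = tamoxifen pre-incubation 15 h overnight, then compound exposure 48 h at 37 °C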
Numbers without * were called inactive.

For COc1ccc(NS(=O)(=O)c2ccc(N3CCCC3)c(NC(=S)Nc3cccc(S(=O)(=O)N(C)C)c3)c2)cc1 the results were INS promoter act 8.
Screening CCCCP(=O)(CCCC)Cc1ccccc1O returned INS promoter act 610*.
Screening COc1cc(/C(C#N)=C/c2ccccc2)c([N+](=O)[O-])cc1OC returned INS promoter act -43.
`CC1CCN(C(=S)c2cn(Cc3cccc(F)c3)c3ccccc23)CC1` gave INS promoter act 8.
`Cn1c(N)c(C(=O)COC(=O)C2CCCN2C(=O)c2cccs2)c(=O)n(C)c1=O` (stereo unspecified) gave INS promoter act -71.
Screening Cn1cnnc1SCC(=O)N(Cc1ccc2c(c1)OCO2)C1(C(=O)NC2CCCCC2)CCCC1 returned INS promoter act 7.
Screening Cc1ccc(NC(=O)CCC(=O)OCC(F)(F)C(F)F)cc1 returned INS promoter act 81*.
Screening O=C(CCc1nc2ccccc2c(=O)[nH]1)OCC(=O)c1ccc(C2CCCCC2)cc1 returned INS promoter act 0.
O=C(Nc1ccccc1Cl)OCc1cncs1 was read as INS promoter act -67.
For CCOC(=O)Cc1c(C)nc2c(-c3ccccc3)c(-c3ccccc3)[nH]n2c1=O the results were INS promoter act -8.
For Cc1ccsc1C(=O)Nc1cccc(S(=O)(=O)N(C)C)c1 the results were INS promoter act 431*.
`COC(=O)CSc1nnc(CNS(=O)(=O)c2ccc(Cl)cc2)n1C` gave INS promoter act -3.
For C=CCNC(=S)N1CCC(C(=O)c2ccc(OC)cc2)CC1 the results were INS promoter act 3.
For NC(=O)CSc1nc2ccccc2n1-c1ccccc1 the results were INS promoter act 342.
O=S(=O)(NCCCN1CCOCC1)c1ccc2ccccc2c1 was read as INS promoter act 10.
`O=S(=O)(NC1CCCCC1NS(=O)(=O)c1ccc(F)cc1)c1ccc(F)cc1` (stereo unspecified) gave INS promoter act 513*.
Cc1ccc(S(=O)(=O)Nc2ccc(S(=O)(=O)NC(C)(C)C)cc2)cc1 was read as INS promoter act 8.
Cn1c(=O)c2c(nc(Cl)n2CC(=O)N2CCCCC2)n(C)c1=O was read as INS promoter act 0.
For CC1=C(C(=O)NCCCOC(C)C)C2(CCC(C)CC2)OC1=O (stereo unspecified) the results were INS promoter act 12.
Screening FC(F)(F)c1nc(-c2cccs2)ncc1-c1nnnn1-c1ccc(Cl)cc1 returned INS promoter act 3.
Screening CC(C)CNC(=O)NC(=O)COC(=O)c1cc(F)cc(F)c1 returned INS promoter act 333*.
`CC#CC[N+](C)(C)CCCCCCCCCCCC` gave INS promoter act -100.
Screening Cc1ccc(-n2c(Cl)c(Cl)nc(Cl)c2=O)cc1 returned INS promoter act 233*.
Screening O=C(COC(=O)[C@@H]1CC(O)CN1S(=O)(=O)c1ccccc1[N+](=O)[O-])Nc1ccc2ccccc2c1 (stereo partly specified) returned INS promoter act 5.
`Cc1ccc(C(=O)N2CCN(C(=O)CN3CCOCC3)C2)cc1` gave INS promoter act -4.
`CCOC(=O)c1cc2sc(C)cc2n1CC(=O)NCc1ccc(F)cc1` gave INS promoter act -82.
Screening CC(C)c1cc(NCC2CCCO2)n2c(nc3ccccc32)c1C#N (stereo unspecified) returned INS promoter act 79*.
For COc1cccc(CN2CCC(C(=O)N3CCN(c4ccccc4F)CC3)CC2)c1OC the results were INS promoter act -8.
`Cc1nc2sc3c(c2c(=O)n1N)CCC3` gave INS promoter act 0.
O=C(CSc1nnc(-c2cccs2)o1)NCC1CN(Cc2ccccc2)CCO1 (stereo unspecified) was read as INS promoter act 76*.
`COC(=O)c1cc(OC)c(OC)cc1NC(=O)c1cc(OC)cc(OC)c1` gave INS promoter act 5.
For CCCCC(=O)Nc1ncc2c(n1)CC(C)(C)CC2=O the results were INS promoter act -6.
CC(C)(C)OC(=O)N1CCCC1C(=O)NCCc1ccccc1 (stereo unspecified) was read as INS promoter act 9.
CC1(C)CC(=O)c2cnc(NC(=O)CSc3nc4ccccc4o3)nc2C1 was read as INS promoter act 523*.
For O=C(CCSc1nnc(-c2ccco2)o1)N1CCOCC1 the results were INS promoter act 8.
For O=C(CN1CCN(c2ccccc2)CC1)Nc1ccc(OCc2ccccc2)cc1 the results were INS promoter act -5.
CC1CCCC(C)N1C(=O)CSc1nnc(-c2cccs2)o1 (stereo unspecified) was read as INS promoter act 3.
For CCOC(=O)C1CN(S(=O)(=O)c2ccc(C)cc2)CCN1S(=O)(=O)c1ccc(C)cc1 (stereo unspecified) the results were INS promoter act 387.
Screening C[N+]1(CCC(=O)c2ccccc2)CCCCC1 returned INS promoter act -64.
`NC(=O)c1ccccc1NS(=O)(=O)c1ccccc1` gave INS promoter act 0.
COc1ccc(N2CCN(CCCNC(=O)Nc3ccccc3)CC2)cc1 was read as INS promoter act 229.

Compound activity: PubChem BioAssay, Columbia University Molecular Screening Center
